From ChEMBL document CHEMBL4138092, “Antibacterial activity and mechanism of action of the benzazole acrylonitrile-based compounds: In vitro, spectroscopic, and docking studies” (2017)
In brackets after ≈: the same amount, converted by molar mass. Activity calls are given as the source filed them. The rule behind the calls is not given here.

Key:
Escherichia coli [1] = assay: Antibacterial activity against Escherichia coli ATCC 25922 after 24 to 48 hrs by agar well diffusion method; format: functional
Procedure, shortened: (§1)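 Mueller Hinton agar plates spread with bacteria (10⁶ cells/ml). Wells were filled with 50 µl of compound and incubated at 37 °C for 24–48 h. The inhibition zone diameter (mm) was measured with a transparent scale. Amoxicillin 5.0 mg/ml at 50 µl/well served as the positive control.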

Staphylococcus aureus [2] = assay: Antibacterial activity against Staphylococcus aureus ATCC 25923 after 24 to 48 hrs by agar well diffusion method; format: functional; procedure, shortened: as §1
Pseudomonas aeruginosa [3] = assay: Antibacterial activity against Pseudomonas aeruginosa ATCC 27853 after 24 hrs by agar well diffusion method; format: functional; conditions: ATCC 27853, 24 h
Escherichia coli [4] = assay: Antibacterial activity against Escherichia coli ATCC 25922 after 24 hrs by agar well diffusion method; format: functional; conditions: ATCC 25922, 24 h
Bacillus spizizenii [5] = assay: Antibacterial activity against Bacillus subtilis ATCC 6633 after 24 hrs by agar well diffusion method; format: functional; conditions: ATCC 6633, 24 h
Bifidobacterium longum = assay: Antibacterial activity against Bifidobacterium infantis after 24 hrs by agar well diffusion method; format: functional, Bifidobacterium longum subsp. infantis
Bacillus spizizenii [6] = assay: Antibacterial activity against Bacillus subtilis ATCC 6633 after 24 to 48 hrs by agar well diffusion method; format: functional; procedure, shortened: as §1
Pseudomonas aeruginosa [7] = assay: Antibacterial activity against Pseudomonas aeruginosa ATCC 27853 after 24 to 48 hrs by agar well diffusion method; format: functional; procedure, shortened: as §1
Staphylococcus aureus [8] = assay: Antibacterial activity against Staphylococcus aureus ATCC 25923 after 24 hrs by agar well diffusion method; format: functional; conditions: ATCC 25923, 24 h
Escherichia coli [9] = assay: Induction of morphological changes in Escherichia coli ATCC 25922 assessed as cell damage at 0.2 ppm after 2 hrs by uranyl acetate staining based transmission electron microscopic analysis; format: functional, organism-based
Procedure, shortened: (§2)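 E. coli was exposed for 2 h, alongside untreated controls processed identically. Pellets were fixed in Karnovsky's fixative (2% paraformaldehyde, 2.5% glutaraldehyde) for 3–4 h at 25 °C, then washed in 0.1 M phosphate pH 7.2. Cells were adsorbed onto formvar-carbon copper grids and stained 5 min in […] aqueous uranyl acetate. Grids were imaged by TEM at 80 kV.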

Escherichia coli [10] = assay: Induction of morphological changes in Escherichia coli ATCC 25922 assessed as cell rupture at 0.2 ppm after 2 hrs by uranyl acetate staining based transmission electron microscopic analysis; format: functional, organism-based; procedure, shortened: as §2
[11] = biological target: Beta-lactamase (Staphylococcus aureus) (UniProt P00807); assay: Inhibition of beta-lactamase in Staphylococcus aureus ATCC 25923 assessed as potentiation of amoxicillin induced antibacterial activity at 10 to 100% amoxicillin to compound dilution after 24 hrs by agar well diffusion method
Procedure, shortened: (§3)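 Amoxicillin (1.0 µg/ml) was combined with test compound and diluted to 100, 80, 60, 40, 10 and 5%. The mixtures were serially diluted in sterile water, and 100 µl was added to 900 µl nutrient broth. Tubes were inoculated with 10 µl of 10⁵ cells/ml and held 24 h at 37±1 °C. Growth/no growth was scored visually. Controls were bacteria in broth alone and sterile broth alone.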

[12] = tested on: Escherichia coli ATCC 25922; assay: Inhibition of beta-lactamase in Escherichia coli ATCC 25922 assessed as potentiation of amoxicillin induced antibacterial activity by measuring amoxicillin MIC after 24 hrs by agar well diffusion method (reference value: 1.5 ug/ml); procedure, shortened: as §3
[13] = biological target: Beta-lactamase (Escherichia coli) (UniProt Q53TY8); assay: Binding affinity to Escherichia coli beta-lactamase in phosphate buffer at pH 7.4 at 6 10^-5M after 3 mins by fluorescence titration analysis
Procedure, shortened: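 Fixed compound concentration in phosphate buffer pH 7.4, titrated with 10 µl additions of 1 × 10^-6 M β-lactamase. Excitation was 280 or 290 nm depending on compound, with emission scanned 300–600 nm and slits 5–10 nm. Readings followed 3 min equilibration per addition in a 1 cm quartz cell, continuing to saturation.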

[14] = tested on: Bifidobacterium longum subsp. infantis; assay: Inhibition of beta-lactamase in Bifidobacterium infantis assessed as potentiation of amoxicillin induced antibacterial activity after 24 hrs by agar well diffusion method; procedure, shortened: as §3
[15] = tested on: Bifidobacterium longum subsp. infantis; assay: Inhibition of beta-lactamase in Bifidobacterium infantis assessed as potentiation of amoxicillin induced antibacterial activity at 5% amoxicillin to compound dilution after 24 hrs by agar well diffusion method; procedure, shortened: as §3
[16] = biological target: Beta-lactamase (Staphylococcus aureus) (UniProt P00807); assay: Inhibition of beta-lactamase in Staphylococcus aureus ATCC 25923 assessed as potentiation of amoxicillin induced antibacterial activity after 24 hrs by agar well diffusion method; procedure, shortened: as §3
[17] = biological target: Beta-lactamase (Escherichia coli) (UniProt Q53TY8); assay: Binding affinity to Escherichia coli beta-lactamase in phosphate buffer at pH 7.4 at 6 10^-5M after 3 mins by UV-vis spectroscopic analysis
Procedure, shortened: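 Compound at 6 × 10^-5 M in 0.01 M phosphate buffer pH 7.4 was titrated with 10 µl aliquots of 1 × 10^-6 M β-lactamase. Absorbance spectra were recorded at 200–700 nm after 3 min equilibration per addition, continuing until no further change (saturation).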

[18] = biological target: Beta-lactamase (Pseudomonas aeruginosa) (UniProt Q79MP6); assay: Inhibition of beta-lactamase in Pseudomonas aeruginosa ATCC 27853 assessed as potentiation of amoxicillin induced antibacterial activity by measuring amoxicillin MIC after 24 hrs by agar well diffusion method (reference value: 1 ug/ml); procedure, shortened: as §3
[19] = tested on: Bifidobacterium longum subsp. infantis; assay: Inhibition of beta-lactamase in Bifidobacterium infantis assessed as potentiation of amoxicillin induced antibacterial activity by measuring amoxicillin MIC after 24 hrs by agar well diffusion method (reference value: 1.5 ug/ml); procedure, shortened: as §3
[20] = tested on: Escherichia coli ATCC 25922; assay: Inhibition of beta-lactamase in Escherichia coli ATCC 25922 assessed as potentiation of amoxicillin induced antibacterial activity at 10 to 100% amoxicillin to compound dilution after 24 hrs by agar well diffusion method; procedure, shortened: as §3
[21] = tested on: Escherichia coli ATCC 25922; assay: Inhibition of beta-lactamase in Escherichia coli ATCC 25922 assessed as potentiation of amoxicillin induced antibacterial activity at 5% amoxicillin to compound dilution after 24 hrs by agar well diffusion method; procedure, shortened: as §3
Escherichia coli [22] = assay: Induction of morphological changes in Escherichia coli ATCC 25922 assessed as cell crack at 0.2 ppm after 2 hrs by uranyl acetate staining based transmission electron microscopic analysis; format: functional, organism-based; procedure, shortened: as §2
[23] = biological target: Beta-lactamase (Pseudomonas aeruginosa) (UniProt Q8RL90); assay: Inhibition of beta-lactamase in Pseudomonas aeruginosa ATCC 27853 assessed as potentiation of amoxicillin induced antibacterial activity after 24 hrs by agar well diffusion method; procedure, shortened: as §3
[24] = biological target: Beta-lactamase (Pseudomonas aeruginosa) (UniProt Q8RL90); assay: Inhibition of beta-lactamase in Pseudomonas aeruginosa ATCC 27853 assessed as potentiation of amoxicillin induced antibacterial activity at 5% amoxicillin to compound dilution after 24 hrs by agar well diffusion method; procedure, shortened: as §3
[25] = tested on: Bifidobacterium longum subsp. infantis; assay: Inhibition of beta-lactamase in Bifidobacterium infantis assessed as potentiation of amoxicillin induced antibacterial activity at 10 to 100% amoxicillin to compound dilution after 24 hrs by agar well diffusion method; procedure, shortened: as §3
[26] = biological target: Beta-lactamase (Pseudomonas aeruginosa) (UniProt Q79MP6); assay: Inhibition of beta-lactamase in Pseudomonas aeruginosa ATCC 27853 assessed as potentiation of amoxicillin induced antibacterial activity at 10 to 100% amoxicillin to compound dilution after 24 hrs by agar well diffusion method; procedure, shortened: as §3
[27] = tested on: Escherichia coli ATCC 25922; assay: Inhibition of beta-lactamase in Escherichia coli ATCC 25922 assessed as potentiation of amoxicillin induced antibacterial activity after 24 hrs by agar well diffusion method; procedure, shortened: as §3
[28] = biological target: Beta-lactamase (Staphylococcus aureus) (UniProt P00807); assay: Inhibition of beta-lactamase in Staphylococcus aureus ATCC 25923 assessed as potentiation of amoxicillin induced antibacterial activity at 5% amoxicillin to compound dilution after 24 hrs by agar well diffusion method; procedure, shortened: as §3
[29] = biological target: Beta-lactamase (Escherichia coli) (UniProt Q53TY8); assay: Binding affinity to Escherichia coli beta-lactamase in phosphate buffer at pH 7.4 at 6 10^-5M by CD spectral analysis
Procedure, shortened: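 Successive additions of compound (6 × 10^-5 M) were made to 1.0 mL β-lactamase in phosphate buffer pH 7.4. CD spectra were recorded at 25 °C over 200–700 nm, scan speed 50 nm/min, bandwidth 1 nm.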

[30] = biological target: Beta-lactamase (Staphylococcus aureus) (UniProt P00807); assay: Inhibition of beta-lactamase in Staphylococcus aureus ATCC 25923 assessed as potentiation of amoxicillin induced antibacterial activity by measuring amoxicillin MIC after 24 hrs by agar well diffusion method (reference value: 1.5 ug/ml); procedure, shortened: as §3

In the case of `CC1(C)S[C@@H]2[C@H](NC(=O)[C@H](N)c3ccc(O)cc3)C(=O)N2[C@H]1C(=O)O` [AMOXICILLIN], the “inhibition zone (IZ)” value (Escherichia coli [1]) is reported as 21 mm, the “inhibition zone (IZ)” value (Staphylococcus aureus [2]) is reported as 25 mm and the MIC (Pseudomonas aeruginosa [3]) is reported as 1 µg/mL (≈ 2.74 µM). The MIC (Escherichia coli [4]) was 1.5 µg/mL (≈ 4.1 µM), the MIC (Bacillus spizizenii [5]) was 1.5 µg/mL (≈ 4.1 µM) and the MIC (Bifidobacterium longum) was 1.5 µg/mL (≈ 4.1 µM). For the same compound, the “inhibition zone (IZ)” value (Bacillus spizizenii [6]) was 14 mm, the “inhibition zone (IZ)” value (Pseudomonas aeruginosa [7]) was 24 mm and the MIC (Staphylococcus aureus [8]) was 1.5 µg/mL (≈ 4.1 µM).
`N#C/C(=C\c1cnc(NCc2ccccc2)nc1)c1nc2ccccc2s1` was tested, and the “inhibition zone (IZ)” value (Escherichia coli [1]) was 50 mm, the “inhibition zone (IZ)” value (Staphylococcus aureus [2]) was 35 mm and the MIC (Pseudomonas aeruginosa [3]) was 18.3 µg/mL (≈ 49.5 µM). The MIC (Escherichia coli [4]) was 18.3 µg/mL (≈ 49.5 µM), the MIC (Bacillus spizizenii [5]) was 18.3 µg/mL (≈ 49.5 µM) and the “inhibition zone (IZ)” value (Bacillus spizizenii [6]) was 39 mm. For the same compound, the “inhibition zone (IZ)” value (Pseudomonas aeruginosa [7]) was 35 mm and the MIC (Staphylococcus aureus [8]) was 18.3 µg/mL (≈ 49.5 µM).
For `CN(C)c1ncc(/C=C(\C#N)c2nc3ccccc3[nH]2)cn1`, the “inhibition zone (IZ)” value (Escherichia coli [1]) was 50 mm, the “inhibition zone (IZ)” value (Staphylococcus aureus [2]) was 30 mm and the MIC (Pseudomonas aeruginosa [3]) was 11.1 µg/mL (≈ 38.2 µM). For the same compound, the MIC (Escherichia coli [4]) was 14.3 µg/mL (≈ 49.3 µM), the MIC (Bacillus spizizenii [5]) was 20 µg/mL (≈ 68.9 µM) and the “inhibition zone (IZ)” value (Bacillus spizizenii [6]) was 39 mm. For the same compound, the “inhibition zone (IZ)” value (Pseudomonas aeruginosa [7]) was 30 mm and the MIC (Staphylococcus aureus [8]) was 11.1 µg/mL (≈ 38.2 µM).
With `N#C/C(=C\c1cnc(NCc2ccccc2)nc1)c1nc2ccccc2[nH]1` the “inhibition zone (IZ)” value (Escherichia coli [1]) was 45 mm, the “inhibition zone (IZ)” value (Staphylococcus aureus [2]) was 35 mm and the MIC (Pseudomonas aeruginosa [3]) was 18 µg/mL (≈ 51.1 µM). For the same compound, the MIC (Escherichia coli [4]) was 18 µg/mL (≈ 51.1 µM), the MIC (Bacillus spizizenii [5]) was 25 µg/mL (≈ 70.9 µM) and the “inhibition zone (IZ)” value (Bacillus spizizenii [6]) was 40 mm. For the same compound, the “inhibition zone (IZ)” value (Pseudomonas aeruginosa [7]) was 30 mm and the MIC (Staphylococcus aureus [8]) was 18 µg/mL (≈ 51.1 µM).
For `N#C/C(=C\c1cnc(N)nc1N)c1nc2ccccc2s1`, the Activity (Escherichia coli [9]) was “Active”, the “inhibition zone (IZ)” value (Escherichia coli [1]) was 47 mm and the “inhibition zone (IZ)” value (Staphylococcus aureus [2]) was 32 mm. For the same compound, the MIC (Pseudomonas aeruginosa [3]) was 1 µg/mL (≈ 3.4 µM), the Activity (Escherichia coli [10]) was “Active” and the inhibition [11] was “Active”. The MIC [12] was 0.1 µg/mL, the MIC (Escherichia coli [4]) was 1 µg/mL (≈ 3.4 µM) and the Activity [13] was “Active”. The fractional inhibitory concentration index (FICI) [14] was 0.2, the inhibition [15] was “inactive” and the fractional inhibitory concentration index (FICI) [16] was 0.2. For the same compound, the Activity [17] was “Active”, the MIC [18] was 0.8 µg/mL and the MIC (Bacillus spizizenii [5]) was 8 µg/mL (≈ 27.2 µM). The MIC [19] was 0.1 µg/mL, the MIC (Bifidobacterium longum) was 1 µg/mL (≈ 3.4 µM) and the inhibition [20] was “Active”. The “inhibition zone (IZ)” value (Bacillus spizizenii [6]) was 40 mm, the “inhibition zone (IZ)” value (Pseudomonas aeruginosa [7]) was 28 mm and the inhibition [21] was “inactive”. The Activity (Escherichia coli [22]) was “Active”, the MIC (Staphylococcus aureus [8]) was 8 µg/mL (≈ 27.2 µM) and the fractional inhibitory concentration index (FICI) [23] was 0.2. The inhibition [24] was “inactive”, the inhibition [25] was “Active” and the inhibition [26] was “Active”. For the same compound, the fractional inhibitory concentration index (FICI) [27] was 0.2, the inhibition [28] was “inactive” and the Activity [29] was “Active”. It also gave an MIC [30] of 0.8 µg/mL.
